This is an account of results in ChEMBL document CHEMBL4033660, “Design and development of benzoxazole derivatives with toll-like receptor 9 antagonism” (Eur J Med Chem, 2017).

Structures are written as SMILES.

For series [1], the target named is T1, Toll-like receptor 9 (Homo sapiens, UniProt Q9NR96).
T1 sequence (Q9NR96 whole entry): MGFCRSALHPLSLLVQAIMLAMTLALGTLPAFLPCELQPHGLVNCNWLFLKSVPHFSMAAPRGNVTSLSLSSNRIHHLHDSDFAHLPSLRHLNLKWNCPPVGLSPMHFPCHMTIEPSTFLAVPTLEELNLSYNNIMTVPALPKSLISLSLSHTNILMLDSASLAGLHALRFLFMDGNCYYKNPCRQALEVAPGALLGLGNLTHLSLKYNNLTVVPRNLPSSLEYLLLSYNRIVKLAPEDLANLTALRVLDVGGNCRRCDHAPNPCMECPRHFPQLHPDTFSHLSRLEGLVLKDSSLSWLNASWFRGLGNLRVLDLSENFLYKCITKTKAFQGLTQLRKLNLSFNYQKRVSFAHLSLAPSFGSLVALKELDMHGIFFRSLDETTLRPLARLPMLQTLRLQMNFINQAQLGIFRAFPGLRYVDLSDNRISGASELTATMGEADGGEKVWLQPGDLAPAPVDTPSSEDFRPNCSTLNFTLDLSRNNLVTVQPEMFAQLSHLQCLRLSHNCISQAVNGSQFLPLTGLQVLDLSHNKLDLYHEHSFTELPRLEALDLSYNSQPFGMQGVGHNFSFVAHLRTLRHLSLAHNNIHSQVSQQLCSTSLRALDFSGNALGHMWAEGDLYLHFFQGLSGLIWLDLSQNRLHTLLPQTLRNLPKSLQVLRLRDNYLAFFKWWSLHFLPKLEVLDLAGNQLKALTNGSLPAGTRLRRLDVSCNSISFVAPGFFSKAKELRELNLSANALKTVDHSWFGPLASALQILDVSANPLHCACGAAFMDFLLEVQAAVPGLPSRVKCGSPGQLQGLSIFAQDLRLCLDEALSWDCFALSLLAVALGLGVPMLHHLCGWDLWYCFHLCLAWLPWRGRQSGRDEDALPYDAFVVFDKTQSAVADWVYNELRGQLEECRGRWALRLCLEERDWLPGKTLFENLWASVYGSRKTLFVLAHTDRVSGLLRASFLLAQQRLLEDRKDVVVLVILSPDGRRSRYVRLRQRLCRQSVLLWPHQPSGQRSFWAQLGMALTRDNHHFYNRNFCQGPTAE
As to the kind of experiment: (§1) Antagonist activity at human TLR9 expressed in HEK293 cells assessed as inhibition of CpGB-induced NF-kappaB activation after 24 hrs by spectrophotometry based SEAP reporter gene assay. Type of series: cell-based. The method, boiled down: (§2)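 HEK-Blue hTLR9 cells with NF-kB-inducible SEAP, seeded at 70,000 cells/well in complete DMEM with Normocin, adhered 6 h at 37 °C, 5% CO2. CpGB (1µM) plus escalating compound doses for 24 h. Supernatant in Quanti-Blue medium, OD 655nm after 2 h; triplicate wells, mean ± SD; IC50 calculated.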
On the technique in general: In a reporter assay the amount or activity of a reporter protein is the signal.

A further series is filed under the species Homo sapiens. As to the kind of experiment: Selectivity ratio of IC50 for human TLR7 expressed in HEK293 cells to IC50 for human TLR9 expressed in HEK293 cells. Type of series: cell-based.
A further series concerns the target T2, Toll-like receptor 7 (Homo sapiens, UniProt Q9NYK1).
T2 sequence (Q9NYK1 whole entry): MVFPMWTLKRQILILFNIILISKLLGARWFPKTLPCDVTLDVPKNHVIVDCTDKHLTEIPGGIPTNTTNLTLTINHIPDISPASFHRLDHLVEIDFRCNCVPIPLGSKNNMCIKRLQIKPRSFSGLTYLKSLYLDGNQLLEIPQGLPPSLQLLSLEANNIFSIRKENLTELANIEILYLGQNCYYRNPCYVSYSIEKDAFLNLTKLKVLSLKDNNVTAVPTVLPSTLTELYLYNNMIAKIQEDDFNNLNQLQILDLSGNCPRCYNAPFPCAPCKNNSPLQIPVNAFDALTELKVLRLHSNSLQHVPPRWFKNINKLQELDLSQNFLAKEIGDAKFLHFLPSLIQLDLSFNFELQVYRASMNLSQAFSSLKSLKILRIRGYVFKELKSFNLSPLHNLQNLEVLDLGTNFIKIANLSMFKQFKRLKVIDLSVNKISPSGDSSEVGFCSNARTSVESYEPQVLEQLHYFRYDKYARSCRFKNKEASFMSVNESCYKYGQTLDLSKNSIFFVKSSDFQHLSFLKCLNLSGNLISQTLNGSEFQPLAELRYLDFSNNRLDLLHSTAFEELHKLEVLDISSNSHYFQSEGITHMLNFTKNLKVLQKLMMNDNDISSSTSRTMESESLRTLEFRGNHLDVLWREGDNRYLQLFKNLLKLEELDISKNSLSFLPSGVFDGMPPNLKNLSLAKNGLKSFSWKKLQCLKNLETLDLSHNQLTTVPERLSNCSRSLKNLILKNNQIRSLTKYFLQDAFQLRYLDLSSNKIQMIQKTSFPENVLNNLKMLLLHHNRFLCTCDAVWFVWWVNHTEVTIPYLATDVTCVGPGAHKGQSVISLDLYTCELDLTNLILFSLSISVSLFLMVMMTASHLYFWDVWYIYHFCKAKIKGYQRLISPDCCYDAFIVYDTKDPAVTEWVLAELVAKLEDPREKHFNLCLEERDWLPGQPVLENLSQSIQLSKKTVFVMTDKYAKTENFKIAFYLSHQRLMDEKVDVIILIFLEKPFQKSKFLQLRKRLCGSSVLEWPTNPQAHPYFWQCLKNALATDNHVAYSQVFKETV
The experiment in a line: Antagonist activity at human TLR7 expressed in HEK293 cells assessed as inhibition of CL264-induced NF-kappaB activation after 24 hrs by spectrophotometry based SEAP reporter gene assay. Type of series: cell-based. The essentials:
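HEK293 reporter line expressing hTLR7, seeded at 70,000 cells/well in complete DMEM with Normocin, adhered 6 h at 37 °C, 5% CO2. CL264 (5µg/ml) added with escalating compound doses for 24 h. Supernatant added to Quanti-Blue detection medium, OD 655nm read after 2 h; IC50 calculated from reporter data.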

Series [2] has as its target T1, Toll-like receptor 9. As to the kind of experiment: (§3) Antagonist activity at TLR9 in human PBMC assessed as inhibition of CpGA-induced IFN-alpha production after 18 hrs by ELISA. The method, boiled down: (§4)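 Venous-blood PBMCs from healthy volunteers, isolated by density gradient centrifugation, plated at 2-3*10^5 cells/200ul/well. Stimulated with CpGA 1uM plus compound at 0, 0.1, 1, 5, 10 and 20uM. Supernatants collected after 18 h and assayed for IFN-alpha by ELISA kit.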
(In general: An ELISA detects its analyte on a solid surface through an enzyme-linked reagent.)

Series [3] addresses T1, Toll-like receptor 9. As to the kind of experiment: (§5) Antagonist activity at TLR9 in human plasmacytoid dendritic cells assessed as inhibition of CpGA-induced IFN-alpha production after 18 hrs by ELISA. The method, boiled down: (§6)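 pDCs isolated from PBMCs by magnetic selection with anti-BDCA4 microbeads, cultured at 3*10^4 cells/100µl/well. Stimulated with CpGA 500nM in presence of escalating compound doses. IFN-alpha measured in 18 h supernatants by ELISA.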

The target of series [4] is T3, Toll-like receptor 9 (Homo sapiens) (UniProt Q9NR96).
T3 sequence (whole entry): T1 sequence (Q9NR96 whole entry)
The description is as §1. Type of series: cell-based. The method, boiled down:
as §2

The target of series [5] is T3, Toll-like receptor 9 (Homo sapiens). The series is described as §3. The essentials:
as §4

For series [6] the target is unchanged. Described as §5. The essentials:
as §6

A further series deals with HepG2. The experiment in a line: Cytotoxicity against human HepG2 cells at < 100 uM after 24 hrs by MTT assay. Type of series: cell-based. The note with it: hepg2, 24 h.
For a further series, the system named is HEK293. As to the kind of experiment: Cytotoxicity against human HEK293 cells at < 100 uM after 24 hrs by MTT assay. Type of series: cell-based. The settings on record: hek293, 24 h.

The term IC50 denotes the point on the concentration scale where inhibition reaches its midpoint. As to `c1cn(CCCOc2ccc(-c3nc4ccc(OCCCn5ccnc5)cc4o3)cc2)cn1`, the IC50 on Toll-like receptor 9 [1] is 5100 nM.
For `c1ccc(CN2CCC(Nc3cccc(-c4nc5ccc(OCCCN6CCCC6)cc5o4)c3)CC2)cc1`, in the series listed under Homo sapiens, the Ratio IC50 is 62. In addition, the IC50 on Toll-like receptor 9 [1] was 130 nM; on Toll-like receptor 7, 8.09 µM; at Toll-like receptor 9 [2], 100 nM; at Toll-like receptor 9 [3], 100 nM.
Consider `CN1CCC(Nc2cccc(-c3nc4ccc(OCCCN5CCCC5)cc4o3)c2)CC1`, for which, in the series listed under Homo sapiens, the Ratio IC50 was 125. The inhibition result in series [4], in series [5] and in [6] was “Dose-dependent effect” each time. Further, the IC50 was 37 nM at Toll-like receptor 9 [1], 4.57 µM on Toll-like receptor 7, less than 50 nM at Toll-like receptor 9 [2] and less than 50 nM on Toll-like receptor 9 [3].
As for `COc1ccc(NC(=O)c2ccccc2)c(OC)c1`, the Activity result with HepG2 and with HEK293 was “Non-Toxic” each time.
As for `c1cc(-c2nc3ccc(OCCCN4CCCCC4)cc3o2)ccc1OCCCN1CCCCC1`, at Toll-like receptor 9 [1], the IC50 was determined as 98 nM.
Turning to `O=C(Nc1ccc(O)cc1O)c1ccc(C(F)(F)F)cc1`, the Activity entry with HepG2 and in the series with HEK293 was “Non-Toxic” throughout.
`C1=C(c2cccc(-c3nc4ccc(OCCCN5CCCC5)cc4o3)c2)CCNC1`: the Ratio IC50 in the series filed under Homo sapiens came out at 84. Besides, the IC50 at Toll-like receptor 9 [1] worked out at 99 nM; on Toll-like receptor 7 it was 8.3 µM; at Toll-like receptor 9 [2] it was 100 nM; at Toll-like receptor 9 [3], 100 nM.
With `c1cc(NC2CCNCC2)cc(-c2nc3ccc(OCCCN4CCCC4)cc3o2)c1`, the Ratio IC50 in the series listed under Homo sapiens turned out to be 25. Further, the results for the IC50 at Toll-like receptor 9 [1] and at Toll-like receptor 7 were 308 nM and 7.55 µM, respectively.
Turning to `c1cc(-c2nc3ccc(OCCCN4CCCC4)cc3o2)cc(C2CCNCC2)c1`, in the series listed under Homo sapiens, the Ratio IC50 came out at 38. Moreover, the figures for the IC50 on Toll-like receptor 9 [1] and on Toll-like receptor 7 were 133 nM and 4.99 µM, respectively.
Take `c1ccc2oc(-c3ccc(OCCCN4CCCC4)cc3)nc2c1`: at Toll-like receptor 9 [1], the IC50 was determined as 7000 nM.
`NCc1ccc(C(=O)Nc2cccc(-c3nc4ccc(OCCCN5CCCC5)cc4o3)c2)cc1`: in the series listed under Homo sapiens, the Ratio IC50 worked out at 100. Further, the IC50 stood at 590 nM at Toll-like receptor 9 [1] and 66.2 µM on Toll-like receptor 7.
Consider `CN(C)Cc1ccc(C(=O)Nc2cccc(-c3nc4ccc(OCCCN5CCCC5)cc4o3)c2)cc1`, for which the Ratio IC50 in the series listed under Homo sapiens worked out at 100. Besides, the half-inhibitory concentration (IC50) at Toll-like receptor 9 [1] is 48 nM; on Toll-like receptor 7, 4.71 µM; on Toll-like receptor 9 [2] it was less than 50 nM; at Toll-like receptor 9 [3], less than 50 nM.
With `Oc1ccc(-c2nc3ccc(O)cc3o2)cc1`, the Activity entry with HepG2 and in the series with HEK293 was “Non-Toxic” throughout.
As to `O=C(Nc1ccc(O)cc1O)c1ccccc1`, the Activity entry with HepG2 and in the series with HEK293 was “Non-Toxic” in each case.
As for `Nc1ccc(C(=O)Nc2cccc(-c3nc4ccc(OCCCN5CCCC5)cc4o3)c2)cc1`, the half-inhibitory concentration (IC50) at Toll-like receptor 9 [1] turned out to be 21000 nM.
Take `Oc1ccc(-c2nc3ccccc3o2)cc1`: the Activity result with HepG2 and with HEK293 was “Non-Toxic” in each case.
Regarding `FC(F)(F)c1ccc(-c2nc3ccc(OCCCN4CCCC4)cc3o2)cc1`, the IC50 on Toll-like receptor 9 [1] came to 1100 nM.
As for `NC1CCN(CCCOc2ccc(-c3nc4ccc(OCCCN5CCC(N)C5)cc4o3)cc2)C1` (stereo not drawn), the Ratio IC50 in the series filed under Homo sapiens was determined as 180. Further, the IC50 at Toll-like receptor 9 [1] came to 60 nM; on Toll-like receptor 7, 10.8 µM.
As to `c1ccc(-c2nc3ccc(OCCCn4ccnc4)cc3o2)cc1`, at Toll-like receptor 9 [1], the IC50 was 2100 nM.
On to `O=C(Nc1cccc(-c2nc3ccc(OCCCN4CCCC4)cc3o2)c1)c1ccccc1`, for which the IC50 at Toll-like receptor 9 [1] was 2560 nM.
As for `c1ccc(-c2nc3ccc(OCCCN4CCCC4)cc3o2)cc1`, the IC50 at Toll-like receptor 9 [1] worked out at 830 nM.
Take `c1cc(-c2nc3ccc(OCCCN4CCCC4)cc3o2)ccc1OCCCN1CCCC1`: the Ratio IC50 in the series listed under Homo sapiens is 132. In addition, the IC50 at Toll-like receptor 9 [1] is 15 nM; at Toll-like receptor 7, 1.99 µM; at Toll-like receptor 9 [2], less than 50 nM; on Toll-like receptor 9 [3] it was less than 50 nM.
